Hits are enriched below; roughly 1.8% of the tested compounds scored in any of these assays.
Scp1 inh: Scp-1 (human) phosphatase inhibition | inhibition, % at 20 µM | Recombinant Scp1, phosphopeptide, malachite green phosphate absorbance | hit rate 0.88% among 340,000 | Q9GZU7;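 active means inhibition above about 50% at 20 µM, limit read from the data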;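 further: plate controls were DMSO wells with enzyme for no effect and wells lacking enzyme for full effect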
Target sequence (Q9GZU7 76-261 limits assumed): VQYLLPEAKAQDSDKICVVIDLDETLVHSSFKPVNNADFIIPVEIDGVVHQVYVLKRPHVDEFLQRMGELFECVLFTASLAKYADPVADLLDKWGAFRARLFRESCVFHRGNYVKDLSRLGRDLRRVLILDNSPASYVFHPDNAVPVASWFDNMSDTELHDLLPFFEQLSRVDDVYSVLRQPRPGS
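System: truncated SCP-1 phosphatase (76-261aa); medium: Tris acetate buffer pH 5.5 with MgCl2 and Tween-20; incubation: 45 min room-temperature reaction, 5 min colour, 30 min stabiliser; compound: single 20 µM dose, 1% DMSO; reagent: Phosphorylated 17-residue peptide substrate; read-out: % inhibition at 20 µM; technique: colorimetric free-phosphate detection, absorbance 630 nm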
STEP inh: STEP (human) phosphatase inhibition; P54829; recombinant STEP, OMFP fluorogenic substrate, fluorescence; inhibition, % at 20 µM; hit rate 0.25% among 360,000; AID 588621;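 active means inhibition at 20 µM, scaled per plate between control wells, above about 37%, limit read from the data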;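 further: 0% = DMSO with enzyme and substrate and 100% = substrate only without enzyme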
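medium = Bis-Tris buffer pH 6.0, 2.5 mM DTT, 0.005% Tween 20 | test system = STEP (striatal-enriched tyrosine phosphatase) enzyme, cell-free | measure = normalized % inhibition | compound dosing = 20 µM, 1% DMSO | also added = 25 µM OMFP | schedule = reaction 20 min, ambient temperature | measured by = fluorescence read at 480 nm ex / 540 nm em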
SUMO1-SIM PPI: SUMO1-SIM interaction modulation; P63165; SUMO1 binding to a labelled peptide, TR-FRET, 1 h; inhibition, % at 20 µM; hit rate 0.33% among 360,000; in the data active means inhibition above about 37%
Target sequence (P63165 whole entry, looked up): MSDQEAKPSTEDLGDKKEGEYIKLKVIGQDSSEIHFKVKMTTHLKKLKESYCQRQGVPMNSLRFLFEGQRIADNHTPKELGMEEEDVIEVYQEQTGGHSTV
DNMT1 block: DNMT1 (human) enzyme inhibition; hit rate 0.83% among 360,000; P26358; DNMT1 molecular beacon, Hinp1I cleavage, fluorescence; inhibition (reported as % activation of signal), % at 10 µM; in the data active means inhibition above about 50%
LMPTP block: LMPTP (human) inhibition; hit rate 0.22% among 360,000; recombinant LMPTP-A, OMFP fluorogenic substrate, fluorescence intensity; inhibition, % at 20 µM; AID 651560;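 active means compounds that cut the enzyme signal by at least half of the control window in the single-dose screen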;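 further: plate controls were DMSO wells with enzyme plus substrate for no effect and substrate without enzyme for full effect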
Target sequence (P24666 whole entry, looked up): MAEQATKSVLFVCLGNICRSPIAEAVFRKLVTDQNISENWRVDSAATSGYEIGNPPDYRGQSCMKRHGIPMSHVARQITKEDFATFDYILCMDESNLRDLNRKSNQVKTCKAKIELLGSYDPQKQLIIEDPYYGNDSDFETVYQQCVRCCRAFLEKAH
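Test system: LMPTP-A phosphatase enzyme. Amount: LMPTP-A at 0.625 nM final in the reaction. Reagent: OMFP substrate, 400 µM final. Times: 50 min at room temperature. Signal: endpoint fluorescence intensity from OMFP dephosphorylation. Read-out basis: % inhibition. Benchmarks: no-enzyme and uninhibited controls.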
Beacon interf DR: counter-screen for DNMT1 inhibitors: spectral interference, dose response; 200 tested, under 10 active; molecular beacon fluorescence; IC50, µM; AID 602382; shares compounds with DNMT1 block; call rule not given here
DNMT1 inh conf: DNMT1 inhibition confirmation, single concentration; shares compounds with DNMT1 block; DNMT1 molecular beacon HinP1I cleavage, fluorescence; inhibition, % at 10 µM; hit rate 8% among 2,300; AID 602385;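 active means average inhibition of at least 30% in the single-concentration confirmation test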
Beacon interf: counter-screen for DNMT1 inhibitors: spectral interference; shares compounds with DNMT1 block; DNMT1 molecular beacon spectral interference counterscreen, fluorescence 485/520; activation (fluorescence interference), % at 10 µM; hit rate 1% among 2,300; AID 602387;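 active means activation of at least 30% at 10 µM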;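 further: DNMT1 catalytic domain with a HinP1I cleavage step and a FAM/dabcyl DNA beacon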
Numbers without * were called inactive; . = no result given.

SMILES | Scp1 inh | STEP inh | SUMO1-SIM PPI | DNMT1 block | LMPTP block | DNMT1 inh conf | Beacon interf | others
CCn1nc(C(=O)OCC(=O)N(CCC#N)c2ccccc2)c2ccccc2c1=O | -9 | 0 | -6 | 9 | -1 | . | .
O=C(NCc1ccco1)c1ccc([N+](=O)[O-])o1 | 59* | -2 | -23 | 67* | 9 | 3 | 3
CCNC(=O)C1(C)CCN(C(=O)c2cccc(C(F)(F)F)c2)C1 (configuration not stated) | . | 0 | 1 | 5 | -2 | . | .
CC(=O)c1ccc(N=Cc2c(O)n(-c3cc(Cl)ccc3N3CCOCC3)c(=O)c3ccccc23)cc1 | -14 | 7 | -8 | 86* | 4 | 4 | 5
Cc1ccc(CCCOC(=O)C[N+]2(C)CCOCC2)cc1 | 38 | -4 | 2 | 2 | 0 | . | .
O=C(Cc1cccs1)N/N=C/C=C/c1ccco1 | 46 | 1 | 11 | 66* | 12 | 0 | -2
COCCN1C[C@@H](CO)O[C@@H](n2cnc3c(N4CCCC4)ncnc32)C1 | . | 0 | -3 | -1 | 1 | . | .
O=c1c2c(nc3nc(Cc4ccccc4)[nH]n13)CCC2 | -6 | -4 | -1 | 61* | 0 | 2 | 3
Cc1c(C(=O)OCC(=O)N2CC(=O)Nc3ccccc32)oc2ccc(Br)cc12 | -6 | 5 | -1 | 51* | 1 | 1 | 2
COc1ccc(C(=O)OCC(=O)c2ccc(F)cc2)cc1OC | -12 | -3 | 7 | 2 | -1 | . | .
COc1ccc2cc(C(=O)NCc3ccccc3CN3CCCC3)ccc2c1 | 6 | -1 | -12 | 1 | -2 | . | .
O=C(/C=C\Nc1ccc2c(c1)OCO2)c1cccs1 | -9 | 2 | -21 | -3 | 3 | . | .
Cc1ccc2nc(NC(=O)COC(=O)c3cccnc3)sc2c1 | 27 | -1 | 5 | -4 | 0 | . | .
Cc1ccc(/C=C/C(=O)O)cc1S(=O)(=O)Nc1ccccc1C(=O)O | 14 | 3 | 10 | 7 | -1 | . | .
CC(=O)C(Cc1ccccc1)NC(=O)CN1c2cccc3cccc(c23)S1(=O)=O (configuration not stated) | -2 | -2 | -12 | -13 | 1 | . | .
Cc1ccccc1OCCC(=O)OCC(=O)N1c2ccccc2NC(=O)C1(C)C | 20 | 1 | 6 | 10 | 1 | . | .
O=C(O)c1ccc(N/N=C/C=C/c2ccc([N+](=O)[O-])o2)cc1 | 58* | 43* | -41 | 72* | 20 | 9 | 3
COc1ccc(NS(=O)(=O)c2cccc(C(=O)N/N=C/c3ccc4c(c3)OCCO4)c2)cc1 | -4 | -3 | 4 | 60* | -1 | 4 | 1
O=C(c1ccc(=O)oc1)N1CCCc2ccccc21 | 43 | 13 | 12 | 105* | 2 | 10 | -4
Cc1noc(C)c1NC(=O)Nc1ccc2c(c1)C(=O)N([C@H](C)CO)C[C@H](C)[C@@H](CN(C)C(=O)Nc1c(C)noc1C)O2 | -8 | 1 | 0 | -6 | -2 | . | .
O=C(Nc1sc2c(c1C(=O)O)CCC2)C(=O)N1CCOCC1 | 43 | 11 | 5 | 61* | 5 | 6 | 2
N#C/C(=C\c1ccc(-c2ccc([N+](=O)[O-])cc2)o1)C(=O)Nc1nc(-c2cccs2)cs1 | 4 | 2 | -24 | 95* | 6 | 3 | -4
O=C1CCCC2=C1C(c1ccco1)Nc1ccc3ccccc3c12 (configuration not stated) | 74* | 4 | 15 | 103* | 12 | 50* | -5 | Beacon interf DR=>99
NC(=S)NN=C1c2cc(Cl)ccc2-c2c1cc(Cl)cc2[N+](=O)[O-] | 0 | 0 | -9 | 51* | 34 | 2 | -7
CC1(C)C[C@H](O)[C@]2(CO)[C@H](O)C[C@]3(C)C(=CCC4[C@@]5(C)CC[C@H](O)C(C)(C)C5CC[C@]43C)[C@@H]2C1 (some centres not stated) | -3 | 0 | 3 | 71* | 0 | 2 | -5
CC(C)Cc1nnc(NC(=O)Cc2cccs2)s1 | 19 | 10 | 1 | 63* | 6 | 20 | -3

Compound activity as filed in PubChem BioAssay.
